PABP FP inh: blocks human PABP binding to poly(A) RNA; hit rate 1% among 290,000; fluorescence polarization; P11940; inhibition, % at 35 µM; AID 2014;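 also: calls also rest on retests at 20 µM and on dose response follow-up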
MLLE-PAM2 inh: inhibitors of microRNA-mediated deadenylation, human PABP1 MLLE binding. P11940. GST-MLLE / FITC-PAM2 fluorescence polarization. inhibition, % at 20 µM. hit rate 0.36% among 360,000; in the data active = inhibition above about 35%, passing the limit was not always enough;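 also: plate controls were DMSO wells with GST-MLLE for no effect and wells lacking GST-MLLE protein for full effect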
HCV NS3 hel inh: blocks Hepatitis C virus NS3 helicase unwinding. hit rate 0.56% among 290,000. NS3 helicase DNA unwinding, Cy5 molecular beacon fluorescence. inhibition, % at 10.9 µM;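 active = inhibition above the mean of all tested compounds plus 3 SD, set per campaign, cut at about 35% in these data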;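 also: 0% = DMSO wells and 100% = thioflavine S control wells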
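Measured by: Cy5 fluorescence, 0 and 60 min reads / Assay system: NS3 helicase fragment of HCV / Control set: low DMSO, high thioflavine S at 110 µM / Times: 1 h reaction at 25 °C, ATP-initiated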
DNA FID counter: fluorescent intercalator displacement, NS3 helicase counter-screen; DNA fluorescent intercalator displacement, fluorescence; inhibition, % at 7.9 µM; hit rate 0.17% among 290,000; AID 1845; in the data active = inhibition above about 37%;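 also: 0% = vehicle and 100% = reference compound; higher means more ethidium bromide displaced from hairpin DNA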
eIF4H inh: inhibitors of RNA binding by human eIF4H | hit rate 0.94% among 290,000 | eIF4H fluorescence polarization binding assay | inhibition, % at 35 µM;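 also: calls also rest on retests at 20 µM and on dose response follow-up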
HCV core dimer: HCV core protein dimerization inhibition; TR-FRET GST/Flag-core106 dimerization, 1536-well; inhibition, % at 5 µM; hit rate 0.33% among 300,000;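 active = inhibition above the mean of all tested compounds plus 3 SD, set per screening campaign, cut at about 45% in these data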
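System – GST-tagged and Flag-tagged HCV core protein residues 1-106 · Repeats – one well for each compound · Technique – TR-FRET 671 and 617 nm emission · Doses – one concentration, 5 µM, in 0.5% DMSO · Times – 4 h, 22.5 °C incubation · Also added – Eu donor and XL665 acceptor anti-tag antibodies · Measure – percent inhibition of core106 dimerization signal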
* = called active by the depositor; ? = inconclusive; . = no result shown; + = active, no number. In the library only some 2% were active in any assay of this set; here they are far more common. Unless noted, no rule for the calls is given here.

SMILES	PABP FP inh	MLLE-PAM2 inh	HCV NS3 hel inh	DNA FID counter	eIF4H inh	HCV core dimer
CN(C)c1c(N)[nH]c2c(c1=O)c(=O)n(C)c(=O)n2C	-9.0	-5.2	9.2	-2.9	46.7	4.8
O=C(O)c1ccccc1SC1CC(=O)N(c2cccc3ccccc23)C1=O (centres undefined)	-2.2	39.5*	-6.5	-7.0	0.5	.
CC(CC(=O)N(CCC1=CCCCC1)c1c(N)n(Cc2ccccc2)c(=O)[nH]c1=O)c1ccccc1 (centres undefined)	.	-7.2	.	.	.	-0.3
CC(C(=O)N(C)C1CCS(=O)(=O)C1)N1C(=O)/C(=C/c2ccc(F)cc2)SC1=S (centres undefined)	-8.9	28.5	10.4	-64.9	-12.5	-2.5
Cc1ccc2nc(-c3ccc(N4C(=NC(=O)CCC(=O)O)SC5CS(=O)(=O)CC54)cc3)sc2c1 (centres undefined)	+	-10.2	-16.9	15.1	69.5*	22.8
CNc1cccccc1=S	60.6*	48.9*	11.3	-3.0	101.0*	44.1
O=C(Nc1cccc(Cl)c1Cl)c1csc([C@H]2C[C@H](O)[C@@H](CO)O2)n1	.	5.2	.	.	.	.
O=C(Nc1ccc2nc3ccccc3nc2c1)c1ccccc1	-24.6	12.2	-1.4	4.6	14.0	-15.2
NC(=O)C1CCCNC1 (centres undefined)	66.2*	-1.8	.	.	78.7*	-151.6
O=[N+]([O-])c1cc(CN2CCCC2)c2cccnc2c1O	1.8	15.4	24.9	-7.3	86.6*	-4.0
N#CC1=C(c2ccc(-c3ccccc3)cc2)COC1=O	-10.2	-42.5	26.6	-13.6	28.5	51.9*
CN=C1NN=C(c2cc(C)n(-c3ccc(Cl)cc3)c2C)CS1	-4.2	-24.1	-3.8	-12.3	-7.2	64.8*
COc1ccccc1NS(=O)(=O)c1cc(NC(C)=O)ccc1N1CCCCC1	-3.2	33.9	-19.6	-15.2	5.4	2.9
CCN1C[C@@H]2[C@@H]3C(=O)N(Cc4ccccc4)C(=O)[C@@H]3[C@](C)(C1=O)N2C(=O)c1ccc(Cl)cc1	.	5.1	.	.	.	.
O=C(O)CSc1c2ccccc2cc2ccccc12	20.1	38.2*	8.4	7.9	-1.0	-15.1
CCOC(=O)N1CCC(NS(=O)(=O)c2ccc3c(c2)oc(=O)n3C)CC1	56.0*	-0.5	-4.9	-1.5	66.8*	-0.9
COc1ccc(N=Nc2ccc(N)nc2N)cc1	-1.1	3.2	-10.2	5.7	-12.4	-41.2
CCNC(=O)C1CCCN(C(=O)c2ccco2)CC1 (centres undefined)	.	13.5	.	.	.	.
Cc1cccc(-c2nc(=S)c3c(o2)CCCC3)c1	9.9	45.2*	16.9	5.0	-6.8	3.0
Cc1ccc(C(=O)O)cc1NS(=O)(=O)c1ccc2c(c1)oc(=O)n2C	33.4*	-1.7	-2.8	-7.1	77.2	.
Cc1ccc2nc(-c3cccc(SC4CCCCC4)c3)c(NC3CCCCC3)n2c1	.	-6.7	.	.	.	.
Cn1ncc2nc[nH]c(=O)c21	1.2*	0.2	-3.6	-4.3	?	-6.5
COc1cc(NC(=O)c2ccccc2)c(OC)cc1NC(=O)Cc1cccs1	7.1	-20.0	11.5	-16.0	57.5*	66.5*
N/C(=N\OC(=O)c1ccc2ccccc2c1)c1ccccc1Cl	-2.0	10.4	1.5	-12.8	-0.7	2.0
O=C(O)c1ccccc1Nc1cc(Cl)c2nonc2c1[N+](=O)[O-]	10.4	41.8*	19.3	2.3	11.0	15.3
SMILES	PABP FP inh	MLLE-PAM2 inh	HCV NS3 hel inh	DNA FID counter	eIF4H inh	HCV core dimer
CCOC(=O)c1c(C)oc2c1c(C=NCC1CCCO1)c(O)c1ccccc12 (centres undefined)	16.1	-14.7	17.1	-9.4	26.7	.
N#Cc1ccccc1S(=O)(=O)N1CCN(CC(O)c2ccccc2)CC1 (centres undefined)	56.4	9.4	1.2	12.8	7.2*	-5.4
Cc1cccc(OC(C)C(=O)Nc2ccc3c(c2)OCCO3)c1 (centres undefined)	.	6.4	.	.	.	.
O=C(O)c1ccc(N/N=C/c2cc3c(cc2[N+](=O)[O-])OCO3)cc1	.	25.8	3.2	-6.7	.	-21.5
COc1ccc(S(=O)(=O)NNC(=O)C2COc3ccccc3O2)cc1[N+](=O)[O-] (centres undefined)	.	2.0	.	.	.	-0.1
Cc1ccccc1N=C1NC(=O)/C(=C/c2cccn2-c2cccc(C(=O)O)c2)S1	84.0	.	30.4	-27.5	97.5*	.
COc1ccc(OC)c(-c2cc(C(=O)N/N=C(\C)c3cccnc3)c3ccccc3n2)c1	-12.9	-1.6	-13.8	-33.1	-3.3	.
Cc1cc(C)n2c(=O)c3ccc(Cl)cc3nc2c1C#N	-13.7	5.1	-7.7	-0.5	-0.4	51.9*
CN1C/C(=C\c2ccc(N3CCOCC3)cc2)C(=O)/C(=C/c2ccc(N3CCOCC3)cc2)C1	+	-133.2	-1.7	-12.9	77.6*	2.6
COc1ccc(/C=c2\sc3nc(-c4ccccc4OC)nn3c2=O)c(OC)c1	-6.3	51.4*	13.7	-30.9	-1.3	-3.0
O=C(CSc1nnc(-c2ccc(Cl)cc2)n1Cc1ccco1)c1cccs1	1.6	-80.4	28.9	-15.9	15.3	46.6*
Nc1ccc(S(=O)(=O)c2ccc(N3CCOCC3)c(N)c2)cc1	.	-7.4	.	.	.	.
O=C(Nc1nnc([C@@H]2C[C@H](O)[C@@H](CO)O2)s1)c1cccc(C(F)(F)F)c1	.	-10.2	.	.	.	.
O=C1NC2=C(C(=O)CCC2)C(c2ccccc2Cl)N1 (centres undefined)	-5.5	-2.6	0.0	-1.0	-2.0	-0.3
Cc1csc(NC(=O)c2cc(C)nc3ccccc23)n1	41.2	-1.1	2.7	1.8	5.4	-0.8
C/C(=N\Nc1ncnc2sc(C)c(C)c12)c1ccccn1	52.7*	-7.8	4.5	-13.4	?	-16.0
Cc1ccc(-c2cc(C(=O)Nc3cc(C)on3)c3ccccc3n2)cc1	5.8	2.0	14.8	-3.0	3.5	-4.7
CCN(CC)Cc1cc2[nH]c3c4ccc(Cl)cc4ncc3c2cc1OC	7.9	-15.9	-26.3	58.8*	27.2	.
O=[N+]([O-])c1cccc(SSc2cccc([N+](=O)[O-])c2)c1	.	36.7	.	.	.	.
CC(C)Cn1cc(-c2cccc3nccn23)cn1	.	-7.8	.	.	.	.
CN1CCN(Cc2c(O)ccc3occ(C(=O)c4ccccc4)c23)CC1	9.7	-10.9	-13.4	19.3	13.4	-8.0
COCOCCn1cc(CN2CCS(=O)(=O)N(Cc3ccc(-c4ccc(F)nc4)cc3)C(CC(C)C)C2=O)nn1 (centres undefined)	.	4.5	.	.	.	.
COc1cccc(C(O)c2ncc(-c3cccc(C(F)(F)F)c3)[nH]2)c1 (centres undefined)	.	5.9	.	.	.	.
O=C(Nc1ccc(-n2nncc2-c2ccco2)cc1)c1cc2ccccc2oc1=O	6.8	-3.1	16.6	-1.2	60.9*	77.5*
CCOC(=O)c1c(N2C(=O)CC(Sc3ccccc3C(=O)O)C2=O)sc2c1CCCC2 (centres undefined)	1.7	49.5*	27.7	-29.0	-12.7	7.3
